According to ChEMBL document CHEMBL1221214, “Cytosporone B is an agonist for nuclear orphan receptor Nur77” (Nat Chem Biol, 2008):
Converted amounts (≈) assume the structure as drawn. The source made the active and inactive calls. The calls are words filed in the database; no cut-off is given here.

Tests used:
[1] = molecular target: T1, Nuclear receptor subfamily 4immunitygroup A member 1 (Homo sapiens, UniProt P22736); assay: Agonist activity at nuclear orphan receptor Nur77 in human BGC823 cells bearing beta-galactosidase expression vector assessed as transcriptional activation of estrogen receptor reporter gene after 12 hrs by luciferase assay; type: functional, cell-based; settings: BGC-823
[2] = molecular target: T1, Nuclear receptor subfamily 4immunitygroup A member 1; assay: Binding affinity to nuclear orphan receptor Nur77-ligand binding domain at 5 Um by fluorescence quenching analysis
[3] = molecular target: T1, Nuclear receptor subfamily 4immunitygroup A member 1; assay: Binding affinity to nuclear orphan receptor Nur77 assessed as conformational change in receptor by CD spectroscopic
[4] = molecular target: T1, Nuclear receptor subfamily 4immunitygroup A member 1; assay: Agonist activity at nuclear orphan receptor Nur77 expressed in human BGC823 cells co-transfected with fused GAL4-LBD assessed as transactivation after 12 hrs by luciferase reporter gene assay; type: functional, cell-based, BGC-823
[5] = molecular target: T1, Nuclear receptor subfamily 4immunitygroup A member 1; assay: Agonist activity at nuclear orphan receptor Nur77 expressed in human BGC823 cells co-transfected with fused GAL4-Y453A assessed as transactivation after 12 hrs by luciferase reporter gene assay; type: functional, cell-based; settings: BGC-823
[6] = molecular target: Nuclear receptor subfamily 4 group A member 1 (Mus musculus) (UniProt P12813); assay: Agonist activity at Nur77 in wild-type mouse C57BL/6 assessed as glucose-6-phosphatase mRNA at 50 mg/kg, ip within 30 mins by real-time PCR analysis relative to control; type: functional, organism-based; set-up: dose 50 mg/kg
[7] = molecular target: Nuclear receptor subfamily 4 group A member 1 (Mus musculus) (UniProt P12813); assay: Agonist activity at Nur77 in wild-type mouse C57BL/6 assessed as fructose-1,6-bisphosphatase mRNA at 50 mg/kg, ip within 30 mins by real-time PCR analysis relative to control; type: functional, organism-based; set-up: dose 50 mg/kg
[8] = molecular target: Nuclear receptor subfamily 4 group A member 1 (Mus musculus) (UniProt P12813); assay: Agonist activity at Nur77 in wild-type mouse C57BL/6 assessed as pyruvate kinase mRNA at 50 mg/kg, ip within 30 mins by real-time PCR analysis; type: functional, organism-based; set-up: dose 50 mg/kg
[9] = molecular target: Nuclear receptor subfamily 4 group A member 1 (Mus musculus) (UniProt P12813); assay: Agonist activity at Nur77 in wild-type mouse C57BL/6 assessed as hexokinase mRNA at 50 mg/kg, ip after 300 mins by real-time PCR analysis; type: functional, organism-based; set-up: dose 50 mg/kg
[10] = molecular target: Nuclear receptor subfamily 4 group A member 1 (Mus musculus) (UniProt P12813); assay: Agonist activity at Nur77 in Nr4a1 deficient mouse C57BL/6 assessed as glucose-6-phosphatase mRNA at 50 mg/kg, ip by real-time PCR analysis; type: functional, organism-based; set-up: dose 50 mg/kg
[11] = molecular target: Nuclear receptor subfamily 4 group A member 1 (Mus musculus) (UniProt P12813); assay: Agonist activity at Nur77 in Nr4a1 deficient mouse C57BL/6 assessed as fructose-1,6-bisphosphatase mRNA at 50 mg/kg, ip by real-time PCR analysis; type: functional, organism-based; set-up: dose 50 mg/kg
[12] = test system: BGC-823; assay: Induction of Nur77 mediated apoptosis in human BGC823 cells transfected with si-Nur77 at 5 uM after 48 hrs by flow cytometry assay; type: functional; settings: in the assay text read “5 ug/ml” for “5 uM”
Method in brief: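 BGC-823 gastric cancer cells, transfected or not with Nur77 siRNA or scrambled control siRNA, then exposed to 5 μg ml-1 for 48 h. Apoptotic cells were counted by flow cytometry.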

[13] = test system: BGC-823; assay: Induction of Nur77 mediated apoptosis in human BGC823 cells assessed as cytochrome C release from mitochondria at 5 uM after 24 hrs by Western blotting analysis; type: functional, cell-based
[14] = test system: BGC-823; assay: Induction of mitochondrial translocation of Nur77 from nucleus in human BGC823 cells transfected with GFP-Nur77 at 5 ug/ml after 12 hrs using immunostained with anti-Hsp60 by confocal microscopy; type: functional, cell-based
Method in brief: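 BGC-823 cells transfected with GFP-Nur77, treated at 5 μg ml-1 for 12 h, immunostained with anti-Hsp60 and Texas Red secondary antibody, and imaged by confocal microscopy for mitochondrial localization.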

[15] = test system: SW-620; assay: Antiproliferative activity against human SW620 cells assessed as number of viable cells after 72 hrs by MTT assay; type: functional
Method in brief: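 BGC-823 gastric and SW620 colon cancer cells incubated 72 h with various Csn-B concentrations; viable cells counted by MTT assay.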

[16] = species on record: Mus musculus; assay: Antiproliferative activity against mouse ME-Hep4 cells assessed as number of viable cells after 72 hrs by MTT assay; type: functional, cell-based
[17] = test system: Saccharomyces cerevisiae; assay: Antimicrobial activity against Saccharomyces cerevisiae; type: functional, organism-based
[18] = molecular target: T1, Nuclear receptor subfamily 4immunitygroup A member 1; assay: Agonist activity at nuclear orphan receptor Nur77 expressed in human BGC823 cells co-transfected with pLuc-2900 containing Nr4a1 promoter assessed as transcriptional activity; type: functional, cell-based; settings: BGC-823
[19] = molecular target: T1, Nuclear receptor subfamily 4immunitygroup A member 1; assay: Agonist activity at nuclear orphan receptor Nur77 expressed in human BGC823 cells co-transfected with pLuc-500 containing Nr4a1 promoter assessed as transcriptional activity; type: functional, cell-based; settings: BGC-823
[20] = molecular target: T1, Nuclear receptor subfamily 4immunitygroup A member 1; assay: Induction of Nur77-SRC1 interaction in human 293T cells by GST-pull-down assay; type: cell-based
Method in brief: (§1)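 293T cells transfected with Flag-SRC-1, -2 or -3 and treated at 10⁻⁶ M for 3 h. Lysates were incubated with GST-Nur77 or GST alone, and bound SRC was detected by pull-down against input levels.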

[21] = molecular target: T1, Nuclear receptor subfamily 4immunitygroup A member 1; assay: Induction of Nur77-SRC2 interaction in HEK293T cells by GST-pull-down assay; type: cell-based; settings: HEK-293T; method in brief: as §1
[22] = molecular target: T1, Nuclear receptor subfamily 4immunitygroup A member 1; assay: Induction of Nur77-SRC3 interaction in HEK293T cells by GST-pull-down assay; type: cell-based; settings: HEK-293T; method in brief: as §1
[23] = test system: BGC-823; assay: Induction of SRC2 recruitment to NurRE in human BGC823 cells after 12 hrs by luciferase/beta-galactosidase reporter assay; type: functional, cell-based
Method in brief: (§2)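 BGC-823 cells cotransfected with or without SRC-1, SRC-2 or SRC-3, plus NurRE-luciferase reporter and β-galactosidase, then treated for 12 h at a range of concentrations. Fold induction is each luciferase activity relative to non-SRC transfection at the same concentration.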

[24] = test system: BGC-823; assay: Induction of SRC3 recruitment to NurRE in human BGC823 cells after 12 hrs by luciferase/beta-galactosidase reporter assay; type: functional, cell-based; method in brief: as §2
[25] = molecular target: T1, Nuclear receptor subfamily 4immunitygroup A member 1; assay: Induction of SRC2-enhanced Nur77 transactivational activity in human BGC823 cells after 12 hrs by luciferase/beta-galactosidase reporter assay; type: cell-based; settings: BGC-823; method in brief: as §2
[26] = molecular target: T1, Nuclear receptor subfamily 4immunitygroup A member 1; assay: Induction of SRC1-enhanced Nur77 transactivational activity in human BGC823 cells after 12 hrs by luciferase/beta-galactosidase reporter assay; type: cell-based; settings: BGC-823; method in brief: as §2
[27] = molecular target: Nuclear receptor subfamily 4 group A member 1 (Mus musculus) (UniProt P12813); assay: Agonist activity at Nur77 in Nr4A1 deficient mouse assessed as transcriptional activation of luciferase reporter gene relative to control; type: functional
[28] = molecular target: Nuclear receptor subfamily 4 group A member 1 (Mus musculus) (UniProt P12813); assay: Agonist activity at Nur77 in Nr4a1 deficient mouse transfected withGAL4-Y453A assessed as transcriptional activation of luciferase reporter gene; type: functional
Method in brief: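 Nr4a1-/- mice (n = 5/group) given tail-vein GAL4-Nur77 or GAL4-Y453A with GAL4-luciferase reporter and β-galactosidase in in vivo transfection reagent; 5 h later DMSO or Csn-B 50 mg kg-1 ip; liver luciferase measured at 24 h.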

[29] = test system: BGC-823; assay: Antitumor activity against human BGC823 cells expressing si-Nur77 xenografted in athymic nude mouse BALB/c assessed as apoptotic cells by TUNEL assay; type: functional
Method in brief: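 Tumors from the subcutaneous BGC-823 xenograft nude mice (wild-type, si-Nur77 or si-Ctrl cells; Csn-B 13 mg kg-1 ip twice weekly or DMSO for 4 weeks) were sectioned and apoptotic cells detected by TUNEL assay.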

[30] = molecular target: Nuclear receptor subfamily 4 group A member 1 (Mus musculus) (UniProt P12813); assay: Agonist activity at Nur77 in Nr4a1-/- mouse transfected withGAL4-Y453A assessed as transcriptional activation of luciferase reporter gene

T1 sequence (P22736 whole entry, the tested form may be a part): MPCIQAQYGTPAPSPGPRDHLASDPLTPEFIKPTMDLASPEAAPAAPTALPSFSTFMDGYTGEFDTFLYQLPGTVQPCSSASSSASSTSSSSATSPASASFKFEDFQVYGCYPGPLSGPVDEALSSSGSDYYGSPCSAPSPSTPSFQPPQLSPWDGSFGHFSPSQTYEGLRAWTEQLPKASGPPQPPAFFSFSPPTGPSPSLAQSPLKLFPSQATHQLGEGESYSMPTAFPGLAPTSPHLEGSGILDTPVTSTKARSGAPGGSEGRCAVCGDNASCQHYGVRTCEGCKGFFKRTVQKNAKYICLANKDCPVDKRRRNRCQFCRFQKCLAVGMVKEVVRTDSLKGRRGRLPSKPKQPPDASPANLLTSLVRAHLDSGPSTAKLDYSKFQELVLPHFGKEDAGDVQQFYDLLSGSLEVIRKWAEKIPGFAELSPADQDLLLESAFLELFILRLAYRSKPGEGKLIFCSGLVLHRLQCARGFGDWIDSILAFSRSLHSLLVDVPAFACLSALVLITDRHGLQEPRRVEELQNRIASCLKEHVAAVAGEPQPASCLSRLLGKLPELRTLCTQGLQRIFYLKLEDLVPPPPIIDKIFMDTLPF
Chain of Nuclear receptor subfamily 4 group A member 1 (Mus musculus) (P12813 whole entry, the tested form may be a part): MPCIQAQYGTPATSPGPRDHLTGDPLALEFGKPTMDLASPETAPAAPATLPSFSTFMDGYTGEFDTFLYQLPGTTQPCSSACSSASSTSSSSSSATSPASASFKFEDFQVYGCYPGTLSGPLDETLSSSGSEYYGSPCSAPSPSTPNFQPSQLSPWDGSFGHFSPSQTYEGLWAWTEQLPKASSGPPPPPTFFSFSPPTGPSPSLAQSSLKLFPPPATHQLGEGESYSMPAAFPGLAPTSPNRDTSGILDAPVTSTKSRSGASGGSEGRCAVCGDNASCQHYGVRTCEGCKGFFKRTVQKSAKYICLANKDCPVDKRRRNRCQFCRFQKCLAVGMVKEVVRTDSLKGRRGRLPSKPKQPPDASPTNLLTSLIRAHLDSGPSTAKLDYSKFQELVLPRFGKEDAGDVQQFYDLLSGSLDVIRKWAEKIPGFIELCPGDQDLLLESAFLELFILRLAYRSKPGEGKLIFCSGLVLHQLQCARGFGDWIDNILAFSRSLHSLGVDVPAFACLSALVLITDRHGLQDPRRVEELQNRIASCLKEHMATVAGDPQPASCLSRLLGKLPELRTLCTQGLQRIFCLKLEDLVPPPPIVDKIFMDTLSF

Question: What does the source list for `CCCCCCCC(=O)c1c(O)cc(O)cc1CC(=O)OCC` [CYTOSPORONE B]?
Answer: Activity [1]: inactive; Activity [2]: Active; Activity [3]: Active; EC50 [4]: 0.115 nM; Activity [5]: inactive; Activity [6]: Active; fold change (FC) [7]: 3; Activity [8]: inactive; Activity [9]: inactive; Activity [10]: inactive; Activity [11]: inactive; Activity [12]: 20.1%; Activity [13]: Active; Activity [14]: Active; inhibition (INH) [15]: >70%; inhibition [16]: Active; IC50 [17]: 1.56 µg/mL (≈ 4.84 µM); Activity [18]: Active; Activity [19]: inactive; Activity [20]: Active; Activity [21]: Active; Activity [22]: inactive; Activity [23]: Active; Activity [24]: inactive; Activity [25]: Dose-dependent effect; Activity [26]: Dose-dependent effect; Activity [27]: inactive; Activity [28]: inactive; Activity [29]: Active; Activity [30]: Active
